Screens deposited in PubChem by NMMLSC.
This is a sample that favours compounds with a hit; in the whole collection about 0.9% have one here.
RGS4-Gao reg: modulators of RGS4 binding to Galphao, primary screen, biochemical, multiplexed bead flow cytometry; binding response (% of control), % at 10 µM; Guanine nucleotide-binding protein G(o) subunit alpha (Homo sapiens), P09471; actives lie on both sides; 220,000 compounds, 0.33% hits; in the data active = binding response below about 49% or above about 150%; inactive = in between;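 also: fluorescent Galphao activated with aluminum fluoride binding bead-coupled RGS4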
Target sequence (P09471 whole entry, looked up): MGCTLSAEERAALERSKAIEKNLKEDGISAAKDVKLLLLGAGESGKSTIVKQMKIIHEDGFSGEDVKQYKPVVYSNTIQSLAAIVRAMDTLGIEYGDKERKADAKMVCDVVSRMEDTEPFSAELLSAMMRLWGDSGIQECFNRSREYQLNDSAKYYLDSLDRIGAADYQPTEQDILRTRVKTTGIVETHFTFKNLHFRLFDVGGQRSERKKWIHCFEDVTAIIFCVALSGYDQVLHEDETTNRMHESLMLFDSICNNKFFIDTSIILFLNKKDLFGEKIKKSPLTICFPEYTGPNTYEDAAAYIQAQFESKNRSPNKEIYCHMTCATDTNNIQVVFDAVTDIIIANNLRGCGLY
RGS7-Gao: RGS7-Galphao binding modulators, primary screen, biochemical, multiplexed bead flow cytometry; 220,000 compounds, 0.35% hits; binding response (% of control), % at 10 µM; Guanine nucleotide-binding protein G(o) subunit alpha (Homo sapiens), P09471; AID 1439, 2008; actives lie on both sides; in the data active = binding response below about 49% or above about 150%; inconclusive = no clear call, values can overlap the other calls; inactive = in between;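 also: fluorescent Galphao held in activated GDP-AlF4 state binding bead-coupled RGS7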
ABCG2 inh: ABCG2 efflux pump inhibitors, primary screen, multiplex with ABCB1, IgMXP3 cells, flow cytometry; Broad substrate specificity ATP-binding cassette transporter ABCG2 (Homo sapiens), Q9UNQ0; JC-1 efflux; inhibition, % at 6.6 µM; 190,000 compounds, 0.1% hits;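 active = inhibition above 80%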;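 also: 0% = DMSO and 100% = nicardipine control wells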
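Test system: IgMXP3 cells (ABCG2) mixed with DDAO far-red-labelled CCRF-Adr cells (ABCB1). Reagent: JC-1 transporter substrate. Compound dosing: single test compound dose, 6.6 µM final. Times: 10 min compound exposure, 25 °C. Detection: flow cytometry of retained JC-1 fluorescence. Read-out basis: efflux inhibition in percent versus controls. Controls: nicardipine and DMSO wells.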
RGS8-Gao reg: RGS8-Galphao binding modulators, primary screen, biochemical, multiplexed bead flow cytometry | Guanine nucleotide-binding protein G(o) subunit alpha (Homo sapiens), P09471 | actives lie on both sides | response (percent of control binding), % at 10 µM | 220,000 compounds, 0.34% hits | AID 1423, 2008; in the data active = response below about 60% or above about 140%; inactive = in between;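 also: Galphao activated as the GDP aluminium fluoride complex binding bead-coupled RGS8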
ABCB1 inh: ABCB1 efflux pump inhibitors, primary screen, cell-based, multiplex, flow cytometry, ABCG2 counter-screen; CCRF-Adr cells, JC-1 efflux; inhibition, % at 6.6 µM; 190,000 compounds, 0.067% hits; AID 1326, 2008; in the data active = inhibition above about 40%;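 also: 0% = vehicle and 100% = reference inhibitor; higher value means more JC-1 retained so stronger ABCB1 efflux block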
RGS16-Gao HTS: modulators of RGS16 binding to Galphao, primary screen, biochemical, human proteins, multiplexed bead flow cytometry; bead-based flow cytometry RGS16-Galphao binding, fluorescence; actives lie on both sides; binding response (% of control), % at 10 µM; 220,000 compounds, 0.38% hits; Regulator of G-protein signaling 16 (Homo sapiens) + Guanine nucleotide-binding protein …; AID 1441, 2008;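 also: Galphao activated by GDP with aluminum fluoride before binding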
RGS4-Gao HTS: modulators of RGS–Galpha-o binding, primary screen, biochemical, multiplexed beads, flow cytometry, RGS4/7/8/16/19 | AID 1504, 2009 | RGS4–Galpha-o binding response, % at 10 µM | shares compounds with RGS16-Gao HTS | 1,600 compounds, 99% hits | multiplexed bead flow cytometry;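 also: fluorescently labeled Galpha-o bound to GDP with aluminium fluoride binding biotinylated RGS beads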
Biotin-avidin: disruption of biotin probe capture by avidin, counter-screen for RGS protein interaction modulators, biochemical, flow cytometry, bead-based. shares compounds with RGS16-Gao HTS. streptavidin beads, fluorescein-biotin binding. inhibition, % at 10 µM. 1,700 tested, under 10 active. AID 1783, 2009;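 active = inhibition above 50%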;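 also: median green fluorescence of gated singlet beads compared with DMSO control wells; 0% = DMSO wells and 100% = complete loss of bead fluorescence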
RGS8-Gao confirm: RGS8-Galphao binding modulators, confirmation, biochemical, multiplexed bead flow cytometry, single concentration; AID 1836, 2009; shares compounds with RGS16-Gao HTS; bead-based flow cytometry RGS8-Galphao binding, fluorescence; actives lie on both sides; 1,700 compounds, 3% hits; binding response (% of control), % at 10 µM; in the data active = binding response below about 72% or above about 130%; inactive = in between;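 also: Galphao activated as GDP AlF4 complex before binding bead RGS8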
RGS7-Gao single: RGS7-Galphao binding modulators, confirmation, biochemical, multiplexed bead flow cytometry, single concentration; shares compounds with RGS16-Gao HTS; bead-based flow cytometry RGS7-Galphao binding; actives lie on both sides; response (percent of control binding), % at 10 µM; 1,700 compounds, 7.8% hits; in the data active = response below about 75% or above about 130%; inactive = in between;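 also: fluorescent Galphao activated with GDP and aluminum fluoride binding bead-coupled RGS7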
RGS16-Gao conf: modulators of RGS16-Galphao protein binding, confirmation, biochemical, single concentration, multiplexed bead flow cytometry | shares compounds with RGS16-Gao HTS | bead-based flow cytometry; actives lie on both sides | response (% of control binding), % at 10 µM | 1,700 compounds, 4% hits | AID 1838, 2009; in the data active = response below about 74% or above about 130%; inactive = in between;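 also: Galphao activated as the GDP aluminium fluoride complex binding bead-coupled RGS16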
RGS4-Gao confirm: modulators of RGS4-Galphao protein binding, confirmation, biochemical, single concentration, multiplexed bead flow cytometry; actives lie on both sides; AID 1840, 2009; shares compounds with RGS16-Gao HTS; 1,700 compounds, 4% hits; binding response (% of control), % at 10 µM; in the data active = binding response below about 74% or above about 130%; inactive = in between
RGS19-Gao conf: regulators of RGS19-Galphao binding, confirmation, biochemical, single point, multiplexed bead flow cytometry. shares compounds with RGS16-Gao HTS. bead-based flow cytometry RGS19-Galphao binding; actives lie on both sides. response (percent of control binding), % at 10 µM. 1,700 compounds, 5% hits. AID 1841, 2009; in the data active = response below about 50% or above about 160%; inactive = in between;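 also: 100% = no compound control and 0% = blank background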
Target sequence (P09471 whole entry, looked up): as above
Target sequence (P49795 whole entry, looked up): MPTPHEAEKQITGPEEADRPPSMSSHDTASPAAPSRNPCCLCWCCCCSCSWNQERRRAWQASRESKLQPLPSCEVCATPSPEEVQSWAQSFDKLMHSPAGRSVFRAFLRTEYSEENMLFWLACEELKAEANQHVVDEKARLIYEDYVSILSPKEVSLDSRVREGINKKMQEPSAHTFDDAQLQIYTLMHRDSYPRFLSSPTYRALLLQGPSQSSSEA
Active calls of the source: *; i = inactive; ? = inconclusive; nt = no result given; [ ] = dose if it differs, or a comment. Unless noted, no rule for the calls is given here.

SMILES	RGS4-Gao reg	RGS7-Gao	ABCG2 inh	RGS8-Gao reg	ABCB1 inh	RGS16-Gao HTS	RGS4-Gao HTS	Biotin-avidin	RGS8-Gao confirm	RGS7-Gao single	RGS16-Gao conf	RGS4-Gao confirm	RGS19-Gao conf
CCNC(=O)c1cc2ccccc2o1	10*	15*	0	16*	0	11*	nt	1	98	102	99	99	92
O=S(=O)(c1ccccc1)c1ncc(C(F)(F)F)cc1Cl	15*	12*	6	14*	0	10*	nt	0	106	99	103	98	94
COc1ccc(OC)c(/C=C2\SC(=S)N(Cc3cccnc3)C2=O)c1	89	88	-16	84	-1	14*	89*	-1	108	112	103	103	105
O=C(O)[C@H]1Cc2ccccc2CN1S(=O)(=O)c1ccc(F)cc1	99	?	nt	100	nt	30	nt	-2	110	123	109	115	119
CCC(C)NC(=O)C1c2ccccc2C(=O)N1Cc1ccc(OC)cc1OC (configuration not stated)	138	127	2	147*[activator]	1	424	138*	1	102	99	90	97	62
Cn1c(SCC(=O)N/N=C/C=C\c2ccccc2[N+](=O)[O-])nc2ccccc21	89	93	8	73	1	23*	89*	i	105	106	104	106	103
O=S(=O)(Nc1ccc(Cl)cc1)c1ccc2c(c1)CCO2	109	?	nt	103	nt	97	nt	nt	nt	nt	nt	nt	nt
CCOC(=O)C(NC(C)=O)(Nc1cccc(F)c1)C(F)(F)F (configuration not stated)	104	103	3	106	0	103	nt	nt	nt	nt	nt	nt	nt
COc1ccc(C(=O)NCCc2nnc(SCC(=O)Nc3ccccc3F)n2C)cc1	111	166*[activator]	0	100	0	107	111*	1	100	95	98	98	104
c1ccc(-c2nn[nH]n2)nc1	101	?	nt	100	nt	98	nt	nt	nt	nt	nt	nt	nt
Cc1ccc(/C=C2/N=C(c3ccccc3)NNC2=O)cc1	101	?	nt	98	nt	103	nt	nt	nt	nt	nt	nt	nt
Cc1ccccc1NC(=O)CN1C(=O)NC2(CCCCC2)C1=O	nt	nt	1	nt	0	nt	nt	0	95	98	94	94	90
CC(C)CC(=O)Nc1ccc(-c2nnn(CC(=O)NCc3ccco3)n2)cc1	97	95	1	99	0	98	nt	nt	nt	nt	nt	nt	nt
Cc1cc(C(=O)Nc2ccc3nc(C)sc3c2)c2ccccc2n1	98	?	nt	96	nt	95	nt	nt	nt	nt	nt	nt	nt
CC(C)(C)SCCNC(=O)c1ccc(Cl)c([N+](=O)[O-])c1	99	101	33	100	3	97	nt	nt	nt	nt	nt	nt	nt
CC(=O)N1NC(=Nc2ccccc2)SC1(C)C	81	72	3	90	1	84	nt	nt	nt	nt	nt	nt	nt
COCC(=O)N(CCc1ccc(OC)c(OC)c1)Cc1cc2cc(C)ccc2nc1Cl	98	98	10	97	2	96	nt	nt	nt	nt	nt	nt	nt
CCOC(=O)c1ccc(NC(=S)NCCc2ccc(OC)c(OC)c2)cc1	104	?	nt	100	nt	99	nt	nt	nt	nt	nt	nt	nt
CC(=O)Nc1ccc(NC(=O)CCc2nc3ccccc3c(=O)[nH]2)cc1	91	93	1	94	0	91	nt	nt	nt	nt	nt	nt	nt
CSc1ccccc1NC(=O)C1C2CCC(C2)C1C(=O)O (configuration not stated)	24*	33*	11	40*	1	21*	nt	2	100	100	102	101	115
COc1ccccc1-n1c(-c2ccccc2)n[nH]c1=S	106	159*[activator]	0	104	0	110	106*	4	99	176*[activator]	137*[activator]	133*[activator]	157*[activator]
CCOc1cccc2cc(C(C)=O)oc12	11*	10*	0	11*	0	5.6*	nt	1	101	102	102	101	113
O=C(Nc1ccccn1)NC1CCS(=O)(=O)C1 (configuration not stated)	76	82	0	80	0	-92*	76*	-1	101	98	102	101	103
O=C1CC(SC(=Nc2ccccc2)Nc2ccccc2)C(=O)N1c1ccc(Cl)cc1 (configuration not stated)	102	100	6	104	0	111	nt	nt	nt	nt	nt	nt	nt
